{"source": "paper PMC3786144", "about": "(Biochimica et biophysica acta, 2013)", "key": {"[1]": {"system": "Id1", "test": "Id1 mRNA expression by qPCR in NIH3T3 cells", "assay_type": "cell-based, mouse", "settings": "for response of the Id1 gene to serum: data not shown; for Id1 RNA levels on serum induction: then 20% serum 0 to 120 minutes"}, "[2]": {"molecular_target": "ALK3 (Homo sapiens, UniProt P36894)", "sequence (P36894 24-532)": "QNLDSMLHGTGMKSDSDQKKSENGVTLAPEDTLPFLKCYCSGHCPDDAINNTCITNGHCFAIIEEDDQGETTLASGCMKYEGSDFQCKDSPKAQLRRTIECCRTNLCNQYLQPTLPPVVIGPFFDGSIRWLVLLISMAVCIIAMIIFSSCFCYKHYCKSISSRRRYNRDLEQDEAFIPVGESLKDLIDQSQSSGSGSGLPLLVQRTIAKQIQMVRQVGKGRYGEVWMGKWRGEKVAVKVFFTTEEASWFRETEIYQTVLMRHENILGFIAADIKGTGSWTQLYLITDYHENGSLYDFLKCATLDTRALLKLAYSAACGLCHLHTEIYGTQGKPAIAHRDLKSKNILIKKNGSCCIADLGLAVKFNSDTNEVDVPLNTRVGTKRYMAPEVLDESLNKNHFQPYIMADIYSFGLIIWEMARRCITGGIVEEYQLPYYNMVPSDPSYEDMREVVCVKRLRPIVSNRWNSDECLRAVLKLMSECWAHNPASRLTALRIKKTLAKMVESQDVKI", "test": "In vitro kinase reaction", "assay_type": "biochemical", "in_short": "(§1)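 Radiometric filter-binding assay with purified recombinant kinase/substrate pairs. Reactions ran with ATP plus 33P-ATP (10 μM final) at 10 test compound concentrations in triplicate, in 20 mM Hepes pH 7.5, 10 mM MgCl2, 1 mM EGTA, 2 mM DTT, 1% DMSO, for 120 min at 25 °C. Products were spotted on P81 paper and washed in 0.75% phosphoric acid. Activity was expressed as % of DMSO control; IC50 came from curve fitting.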"}, "[3]": {"system": "Id1", "settings": "A549 lung carcinoma cell line; cited from earlier work"}, "[4]": {"system": "Id1 promoter", "test": "Id1 promoter luciferase reporter assay in NIH3T3 cells", "assay_type": "cell-based, mouse"}, "[5]": {"system": "c-fos", "test": "c-fos mRNA expression by qPCR in NIH3T3 cells", "assay_type": "cell-based, mouse", "settings": "then 20% serum", "in_short": "(§2)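 NIH3T3 cells were starved overnight in 0.2% serum and pretreated 1 hour with test compound. They were then induced with 20% NCS for 0–120 min. RNA was taken up in Tri Reagent, and cDNA was made from 1 μg total RNA with random hexamers. qPCR was normalised to 18s rRNA. Values are means of three experiments ± standard deviations.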"}, "[6]": {"molecular_target": "ALK1 (Homo sapiens, UniProt P37023)", "sequence (P37023 22-503)": "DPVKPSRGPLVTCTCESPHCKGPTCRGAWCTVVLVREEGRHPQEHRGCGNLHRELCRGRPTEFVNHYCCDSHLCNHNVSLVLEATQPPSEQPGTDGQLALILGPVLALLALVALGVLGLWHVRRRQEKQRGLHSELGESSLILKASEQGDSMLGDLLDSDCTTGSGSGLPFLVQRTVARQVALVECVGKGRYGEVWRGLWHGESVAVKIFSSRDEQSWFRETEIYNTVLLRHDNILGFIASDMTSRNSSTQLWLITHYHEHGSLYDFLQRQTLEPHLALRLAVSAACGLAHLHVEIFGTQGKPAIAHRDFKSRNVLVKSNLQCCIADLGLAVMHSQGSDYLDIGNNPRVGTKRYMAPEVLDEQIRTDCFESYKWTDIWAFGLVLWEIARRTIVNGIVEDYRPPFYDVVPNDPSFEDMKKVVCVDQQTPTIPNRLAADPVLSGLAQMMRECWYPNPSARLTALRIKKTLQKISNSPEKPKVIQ", "test": "In vitro kinase reaction", "assay_type": "biochemical", "in_short": "as §1"}, "[7]": {"system": "Id3", "test": "Id3 mRNA expression by qPCR in NIH3T3 cells", "assay_type": "cell-based, mouse", "settings": "NIH3T3, AZD0530 100 nM 1 hour, then 20% serum", "in_short": "as §2"}, "[8]": {"system": "c-fos promoter", "test": "c-fos promoter luciferase reporter assay in NIH3T3 cells", "assay_type": "cell-based, mouse", "settings": "NIH3T3, AZD0530 100 nM 1 hour, then 20% NCS 4 hours", "in_short": "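NIH3T3 cells, 4 × 10^4 per well, were transfected with 100 ng c-fos promoter firefly reporter plus 100 ng SV40-Renilla control. Next day they were starved overnight in 0.2% NCS, treated 1 hour with 100 nM test compound, then induced with 20% NCS for 4 hours. Dual-luciferase assay; firefly was normalised to Renilla.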"}, "[9]": {"molecular_target": "constitutively active ALK3 (Homo sapiens, UniProt P36894, Q233D)", "sequence (P36894 24-532 Q233D)": "as the sequence (P36894 24-532) above, with Q210D counted along it", "test": "Id1 reporter activated by constitutively active ALK3 in NIH3T3 cells", "assay_type": "cell-based", "settings": "NIH3T3, Id1 −1150 reporter, AZD0530 100 nM overnight in 0.2% serum", "in_short": "(§3)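 NIH3T3 cells, 4 × 10^4 per well, received fresh 10% NCS and were then transfected with 100 ng Renilla SV40 control, 100 ng mouse Id1 −1150 firefly reporter and 25 ng constitutively active ALK. Next day they went into 0.2% serum with 100 nM test compound or DMSO overnight. Dual-luciferase readout; firefly was normalised to Renilla.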"}, "[10]": {"system": "HCT116 cells", "test": "Proliferation of HCT116 cells", "assay_type": "cell-based", "settings": "preliminary results"}, "[11]": {"system": "plasminogen activator inhibitor-1 (PAI-1)", "test": "PAI-1 mRNA expression by qPCR in NIH3T3 cells", "assay_type": "cell-based, mouse", "settings": "NIH3T3, AZD0530 100 nM 1 hour, then 20% serum", "in_short": "as §2"}, "[12]": {"system": "Smad1/5", "settings": "A549 cells; cited from earlier work"}, "[13]": {"system": "constitutively active ALK1", "test": "Id1 reporter activated by constitutively active ALK1 in NIH3T3 cells", "assay_type": "cell-based", "settings": "NIH3T3, Id1 −1150 reporter, AZD0530 100 nM overnight in 0.2% serum", "in_short": "as §3"}, "[14]": {"molecular_target": "T1, BMPR-2 (Homo sapiens, UniProt Q13873)", "T1 sequence (Q13873 27-1038)": "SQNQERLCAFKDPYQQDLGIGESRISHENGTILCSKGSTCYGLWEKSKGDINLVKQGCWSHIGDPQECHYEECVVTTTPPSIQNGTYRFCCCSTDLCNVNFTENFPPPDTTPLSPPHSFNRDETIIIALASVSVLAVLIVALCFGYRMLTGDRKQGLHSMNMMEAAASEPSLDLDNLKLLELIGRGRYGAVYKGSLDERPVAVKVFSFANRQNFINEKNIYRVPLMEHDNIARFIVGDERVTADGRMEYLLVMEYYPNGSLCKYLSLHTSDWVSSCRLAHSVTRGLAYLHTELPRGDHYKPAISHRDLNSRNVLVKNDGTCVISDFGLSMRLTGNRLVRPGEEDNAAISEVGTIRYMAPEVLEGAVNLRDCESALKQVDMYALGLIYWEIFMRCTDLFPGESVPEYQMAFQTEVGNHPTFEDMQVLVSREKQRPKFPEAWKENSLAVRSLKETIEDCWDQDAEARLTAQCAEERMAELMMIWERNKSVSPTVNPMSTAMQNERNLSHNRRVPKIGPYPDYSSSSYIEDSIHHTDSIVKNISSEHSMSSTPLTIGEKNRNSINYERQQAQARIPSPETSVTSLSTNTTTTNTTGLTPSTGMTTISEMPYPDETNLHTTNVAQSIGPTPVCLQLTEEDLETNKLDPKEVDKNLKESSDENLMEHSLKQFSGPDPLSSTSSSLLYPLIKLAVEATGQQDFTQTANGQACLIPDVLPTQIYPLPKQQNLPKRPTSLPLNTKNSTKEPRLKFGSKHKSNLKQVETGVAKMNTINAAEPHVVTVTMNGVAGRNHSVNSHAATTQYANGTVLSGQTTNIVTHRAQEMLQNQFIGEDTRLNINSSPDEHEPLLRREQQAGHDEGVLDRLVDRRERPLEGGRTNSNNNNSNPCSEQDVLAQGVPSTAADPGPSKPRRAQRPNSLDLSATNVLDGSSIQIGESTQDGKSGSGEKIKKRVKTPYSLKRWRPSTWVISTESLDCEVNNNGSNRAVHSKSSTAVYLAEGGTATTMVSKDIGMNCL", "test": "In vitro kinase reaction", "assay_type": "biochemical", "settings": "10 μM ATP, 120 minutes at 25 °C", "in_short": "as §1"}, "[15]": {"system": "Id1", "test": "Id1 mRNA expression by qPCR in HCT116 cells", "assay_type": "cell-based", "settings": "HCT116, Dorsomorphin 1 μm", "in_short": "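HCT116 cells, kept in DMEM with 10% FBS at 5% CO2, were starved overnight in 0.2% serum with DMSO or test compound. RNA was isolated in Tri Reagent. cDNA was made from 1 μg total RNA with random hexamers. Id1 mRNA was quantified by qPCR normalised to 18s rRNA.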"}, "[16]": {"system": "phospho-Smad1/5/8", "test": "Phospho-Smad1/5/8 immunoblot in HCT116 cells", "assay_type": "cell-based", "settings": "HCT116, Dorsomorphin 1 μm", "in_short": "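HCT116 cells were starved overnight in 0.2% serum with DMSO or test compound, lysed in passive lysis buffer and cleared at 11,000 × g. Proteins were run by SDS-PAGE and blotted to nitrocellulose. Phospho-Smad1/5/8 primary (1:1000) was applied overnight at 4°C, followed by fluorescent secondary (1:10,000) and infrared imaging. Actin served as loading control.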"}, "[17]": {"system": "Smad1/5/8", "test": "Total Smad1/5/8 immunoblot in NIH3T3 cells", "assay_type": "cell-based, mouse", "settings": "NIH3T3, Dorsomorphin 1μM 1 hour, then serum", "in_short": "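Serum-starved NIH3T3 cells were treated 1 hour with DMSO or test compound, then serum-stimulated. Lysis was in passive lysis buffer, followed by SDS-PAGE (10% or 12%) and nitrocellulose transfer with 6% milk block. Phospho-specific or total primaries (1:1000) were applied overnight at 4°C, then fluorescent secondaries (1:10,000) for 1 hour at room temperature, with infrared imaging. Actin served as loading control.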"}, "[18]": {"system": "phospho-Smad1/5/8", "test": "Phospho-Smad1/5/8 immunoblot in NIH3T3 cells", "assay_type": "cell-based, mouse", "settings": "NIH3T3, Dorsomorphin 1μM 1 hour, then serum"}, "[19]": {"system": "Id1", "settings": "MDA-MB-231 breast carcinoma line; cited from earlier work"}, "[20]": {"settings": "NIH3T3, AZD0530 100 nM 1 hour, then 20% NCS 4 hours"}}, "note": "Where two headings read alike, the source gives them in different places.", "data": [{"molecule": "Cc1ccc(NC(=O)c2ccc(CN3CCN(C)CC3)cc2)cc1Nc1nccc(-c2cccnc2)n1", "note": "[imatinib]", "values": [{"measurement": "response of the Id1 gene to serum", "setting": "[1]", "value": "Neither another Src inhibitor, PP2, nor the BCR-abl inhibitor, imatinib, had any effect"}]}, {"molecule": "CN1CCN(CCOc2cc(OC3CCOCC3)c3c(Nc4c(Cl)ccc5c4OCO5)ncnc3c2)CC1", "note": "[AZD0530, saracatinib]", "values": [{"measurement": "IC50", "setting": "[2]", "value": "3 to 30", "unit": "nM"}, {"measurement": "Id1 expression", "setting": "[3]", "value": "inhibit Id1 expression"}, {"measurement": "Id1 serum induction, mRNA expression", "setting": "[1]; NIH3T3, AZD0530 100 nM 1 hour, then 20% serum", "value": "complete loss"}, {"measurement": "Id1 serum induction, promoter activation (−1150 Id1 reporter)", "setting": "[4]; [20]", "value": "complete loss"}, {"measurement": "serum induction of the 4X BRE-SBE reporter", "setting": "[4]; [20]", "value": "blocked"}, {"measurement": "c-fos induction by serum (mRNA)", "setting": "[5]; NIH3T3, AZD0530 100 nM 1 hour", "value": "no effect"}, {"measurement": "IC50", "setting": "[6]", "value": "3 to 30", "unit": "nM"}, {"measurement": "Id3 expression on serum induction", "setting": "[7]", "value": "strongly reduced"}, {"measurement": "serum induction of the c-fos promoter (reporter)", "setting": "[8]", "value": "little effect"}, {"measurement": "activation of the Id1 promoter by constitutively active ALK3", "setting": "[9]", "value": "significantly decreased"}, {"measurement": "proliferation of HCT116 cells", "setting": "[10]", "value": "did not reduce"}, {"measurement": "PAI-1 serum activation (mRNA)", "setting": "[11]", "value": "decrease in serum activation"}, {"measurement": "activation of Smad1/5", "setting": "[12]", "value": "prevented activation"}, {"measurement": "activation of the Id1 promoter by constitutively active ALK1", "setting": "[13]", "value": "significantly decreased"}, {"measurement": "inhibition of BMPR-2 kinase activity", "setting": "[14]", "value": "no inhibition"}]}, {"molecule": "C[C@@H]1C[C@@H]([C@H](O)CC2CC(=O)NC(=O)C2)C(=O)[C@@H](C)C1", "note": "[cycloheximide]", "values": [{"measurement": "BMP2 induction of Id1 in the presence of the protein synthesis inhibitor", "setting": "[1]; NIH3T3, 50 μg/ml cycloheximide, BMP2 (supplemental Fig. S3)", "value": "higher"}]}, {"molecule": "c1cc(-c2cnn3cc(-c4ccc(OCCN5CCCCC5)cc4)cnc23)ccn1", "note": "[Dorsomorphin, dorsomorphin]", "values": [{"measurement": "Id1 expression (mRNA)", "setting": "[15]", "value": "inhibition"}, {"measurement": "induction of Id1 mRNA in response to serum", "setting": "[1]; NIH3T3, Dorsomorphin 1 hour, then 20% NCS 1 hour", "value": "strongly inhibited"}, {"measurement": "phospho-Smad1/5/8 levels", "setting": "[16]", "value": "inhibition"}, {"measurement": "total level of Smad1/5/8", "setting": "[17]", "value": "unchanged"}, {"measurement": "phosphorylation of Smad1/5/8", "setting": "[18]", "value": "inhibits the phosphorylation"}]}, {"molecule": "CC(C)(C)n1nc(-c2ccc(Cl)cc2)c2c(N)ncnc21", "note": "[PP2]", "values": [{"measurement": "response of the Id1 gene to serum", "setting": "[1]", "value": "Neither another Src inhibitor, PP2, nor the BCR-abl inhibitor, imatinib, had any effect"}, {"measurement": "Id1 expression", "setting": "[19]", "value": "inhibited Id1 expression"}]}, {"molecule": "O=c1cc(N2CCOCC2)oc2c(-c3ccccc3)cccc12", "note": "[LY294002]", "values": [{"measurement": "Id1 RNA levels on serum induction", "setting": "[1]; NIH3T3, LY294002 10 μM 1 hour", "value": "unchanged"}, {"measurement": "c-fos expression on serum induction", "setting": "[5]; NIH3T3, LY294002 10 μM 1 hour", "value": "little effect"}]}, {"molecule": "O=C(NOC[C@H](O)CO)c1ccc(F)c(F)c1Nc1ccc(I)cc1F", "note": "[PD0325901]", "values": [{"measurement": "Id1 RNA levels on serum induction", "setting": "[1]; NIH3T3, PD0325901 5 μM 1 hour", "value": "unchanged"}, {"measurement": "c-fos expression on serum induction", "setting": "[5]; NIH3T3, PD0325901 5 μM 1 hour", "value": "dramatically decreased"}]}, {"molecule": "Noggin: BMP antagonist noggin (protein, UniProt Q13253 28-232, looked up) Noggin: QHYLHIRPAPSDNLPLVDLIEHPDPIFDPKEKDLNETLLRSLLGGHYDPGFMATSPPEDRPGGGGGAAGGAEDLAELDQLLRQRPSGAMPSEIKGLEFSEGLAQGKKQRLSKKLRRKLQMWLWSQTFCPVLYAWNDLGSRFWPRYVKVGSCFSKRSCSVPEGMVCKPSKSVHLTVLRWRCQRRGGQRCGWIPIQYPIISECKCSC", "values": [{"measurement": "serum induction of Id1 mRNA", "setting": "[1]; NIH3T3, 100 ng/ml noggin during serum-starvation, 20% serum", "value": "abolished serum induction"}, {"measurement": "serum activation of the Id1 promoter (reporter assay)", "setting": "[4]; NIH3T3, mId1 −1150 reporter, noggin during serum-starvation, 20% serum", "value": "abolished serum activation"}]}]}
